Results as given in ChEMBL document CHEMBL2021907, “Amyrisins A-C, O-prenylated flavonoids from Amyris madrensis” (J Nat Prod, 2012).
Active and inactive are the calls of the source. The calls are words filed in the database; no cut-off is given here.

Tests used:
[1] = tested on: PC-3; experiment: Cytotoxicity against human PC3 cells at 50 uM after 48 hrs by SRB assay; type: functional, cell-based
In short: (§1)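 SRB assay over 48 h, with a concentration range up to 50 μM, in cells pre-plated at set densities. PC-3 cells were grown in RPMI 1640 with 10% FBS and 50 µg/mL gentamicin. DU 145 cells were grown in Richter's IMEM with 10% FBS and 25 µg/mL gentamicin. The IC50 is the 50% growth-inhibition concentration, averaged over two independent triplicate experiments.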

[2] = species on record: Homo sapiens; experiment: Disruption of microtubules in human MDA-MB-435 after 1 hr by immunoblotting technique
[3] = tested on: PC-3; experiment: Cytotoxicity against human PC3 cells after 48 hrs by SRB assay; type: functional, cell-based; conditions: PC-3, 48 h; in short: as §1
[4] = tested on: DU-145; experiment: Cytotoxicity against human DU145 cells after 48 hrs by SRB assay; type: functional, cell-based; conditions: DU-145, 48 h; in short: as §1
[5] = tested on: PC-3; experiment: Effect on cell cycle distribution in human PC3 cells at 50 uM after 18 hrs by flow cytometry; type: functional, cell-based

| SMILES | Activity [1] | Activity [2] | IC50 [3] [µM] | IC50 [4] [µM] | Activity [5] |
| --- | --- | --- | --- | --- | --- |
| COc1c(O)cc2oc(-c3ccc(OCC=C(C)C)cc3)cc(=O)c2c1O | inactive | inactive | – | – | – |
| C=C(C)C(O)COc1ccc(-c2cc(=O)c3c(O)c(OC)c(O)cc3o2)cc1 (stereo unspecified) [AMYRISIN B] | – | inactive | 17.5 | 17.5 | – |
| COc1cc(-c2cc(=O)c3c(O)c(OC)c(O)cc3o2)ccc1OCC=C(C)C [AMYRISIN C] | – | inactive | 23 | 23 | inactive |
| O=C1OC[C@@H]2Cc3cc4c(cc3[C@@H](c3ccc5c(c3)OCO5)[C@@H]12)OCO4 [POLYGAMAIN] | – | Active | 0.0706 | – | – |
